Reference: ChEMBL document CHEMBL4229483, “Synthesis and evaluation of an orally available "Y"-shaped biaryl peroxisome proliferator-activated receptor δ agonist” (Bioorg Med Chem, 2018)

The molecules below were run against T1, Peroxisome proliferator-activated receptor delta (Homo sapiens, UniProt Q03181) (assay: Transactivation of human PPARdelta expressed in monkey CV-1 cells coexpressing TK-PPRE-Luc after 24 hrs by luciferase reporter gene assay).
T1 sequence (Q03181 whole entry): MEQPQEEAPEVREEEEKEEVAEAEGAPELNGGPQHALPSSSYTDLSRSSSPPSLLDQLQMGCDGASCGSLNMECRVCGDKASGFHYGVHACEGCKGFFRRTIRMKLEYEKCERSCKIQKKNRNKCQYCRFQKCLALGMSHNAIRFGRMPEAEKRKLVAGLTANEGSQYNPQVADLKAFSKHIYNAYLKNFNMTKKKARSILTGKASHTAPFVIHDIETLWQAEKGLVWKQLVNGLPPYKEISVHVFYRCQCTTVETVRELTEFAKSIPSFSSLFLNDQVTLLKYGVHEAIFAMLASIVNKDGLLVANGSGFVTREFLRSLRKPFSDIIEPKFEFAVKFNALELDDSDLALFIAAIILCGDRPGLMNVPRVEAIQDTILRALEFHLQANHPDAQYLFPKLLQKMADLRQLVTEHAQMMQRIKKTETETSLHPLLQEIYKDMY
Format: cell-based
Outline: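 Agonist activity tested in transiently transfected CV-1 cells by reporter assay. EC50 is the molar concentration giving 50% of the maximal reporter activity.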

SMILES	EC50
Cc1cc(SC(Cc2cc(Cl)ccc2Cl)c2ccc(-c3cc(F)c(F)c(F)c3)cc2)ccc1OCC(=O)O (centres undefined)	0.0095 µM
Cc1cc(SC(Cc2cc(F)c(F)c(F)c2)c2ccc(-c3ccccc3)cc2)ccc1OCC(=O)O (centres undefined)	0.086 µM
Cc1cc(SC(Cc2cc(F)ccc2F)c2ccc(-c3ccc(F)cc3)cc2)ccc1OCC(=O)O (centres undefined)	0.004 µM

What follows are molecules tested against T2, Peroxisome proliferator-activated receptor gamma (Homo sapiens, UniProt P37231) (assay: Transactivation of human PPARgamma expressed in monkey CV-1 cells coexpressing TK-PPRE-Luc after 24 hrs by luciferase reporter gene assay).
T2 sequence (P37231 whole entry): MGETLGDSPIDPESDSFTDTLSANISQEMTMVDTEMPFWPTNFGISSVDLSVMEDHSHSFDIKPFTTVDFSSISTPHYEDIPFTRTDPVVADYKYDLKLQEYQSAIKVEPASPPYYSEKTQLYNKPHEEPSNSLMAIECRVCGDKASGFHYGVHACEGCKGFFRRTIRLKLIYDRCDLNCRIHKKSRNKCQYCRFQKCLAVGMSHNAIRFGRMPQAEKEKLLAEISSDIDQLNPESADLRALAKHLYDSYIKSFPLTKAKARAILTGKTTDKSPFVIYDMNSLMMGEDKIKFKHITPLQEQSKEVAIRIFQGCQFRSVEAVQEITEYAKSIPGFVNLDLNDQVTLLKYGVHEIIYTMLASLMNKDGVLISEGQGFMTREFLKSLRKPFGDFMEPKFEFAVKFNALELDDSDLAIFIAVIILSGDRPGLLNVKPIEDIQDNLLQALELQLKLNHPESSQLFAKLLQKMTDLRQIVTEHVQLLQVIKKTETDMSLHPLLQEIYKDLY
Format: cell-based

SMILES	EC50
Cc1cc(SC(Cc2cc(Cl)ccc2Cl)c2ccc(-c3cc(F)c(F)c(F)c3)cc2)ccc1OCC(=O)O (centres undefined)	> 10 µM
Cc1cc(SC(Cc2cc(F)c(F)c(F)c2)c2ccc(-c3ccccc3)cc2)ccc1OCC(=O)O (centres undefined)	> 10 µM
Cc1cc(SC(Cc2cc(F)ccc2F)c2ccc(-c3ccc(F)cc3)cc2)ccc1OCC(=O)O (centres undefined)	> 10 µM

These molecules were tested against T3, Peroxisome proliferator-activated receptor alpha (Homo sapiens, UniProt Q07869) (assay: Transactivation of human PPARalpha expressed in monkey CV-1 cells coexpressing TK-PPRE-Luc after 24 hrs by luciferase reporter gene assay).
T3 sequence (Q07869 whole entry): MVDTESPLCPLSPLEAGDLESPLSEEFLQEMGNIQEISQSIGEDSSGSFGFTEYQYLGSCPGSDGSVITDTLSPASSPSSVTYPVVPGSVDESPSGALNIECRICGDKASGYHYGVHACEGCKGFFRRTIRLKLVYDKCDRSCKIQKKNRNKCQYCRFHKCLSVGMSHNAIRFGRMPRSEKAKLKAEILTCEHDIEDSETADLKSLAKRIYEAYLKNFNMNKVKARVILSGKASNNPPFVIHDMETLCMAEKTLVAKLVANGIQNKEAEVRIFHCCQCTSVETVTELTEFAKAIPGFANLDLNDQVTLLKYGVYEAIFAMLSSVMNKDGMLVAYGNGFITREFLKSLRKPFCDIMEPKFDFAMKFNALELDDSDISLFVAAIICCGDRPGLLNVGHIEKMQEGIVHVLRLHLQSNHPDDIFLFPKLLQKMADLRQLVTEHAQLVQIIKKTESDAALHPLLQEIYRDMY
Format: cell-based

SMILES	EC50
Cc1cc(SC(Cc2cc(Cl)ccc2Cl)c2ccc(-c3cc(F)c(F)c(F)c3)cc2)ccc1OCC(=O)O (centres undefined)	> 10 µM
Cc1cc(SC(Cc2cc(F)c(F)c(F)c2)c2ccc(-c3ccccc3)cc2)ccc1OCC(=O)O (centres undefined)	> 10 µM
Cc1cc(SC(Cc2cc(F)ccc2F)c2ccc(-c3ccc(F)cc3)cc2)ccc1OCC(=O)O (centres undefined)	> 10 µM
